# Assay outcomes (PubChem BioAssay)
# In the library only some 3.8% were active in any assay of this set; here they are far more common.
# KCNK9 block: blocks the human KCNK9 two-pore domain potassium channel; Q9NPC2; HEK293 KCNK9, FluxOR thallium flux fluorescence; active compounds read low; B-score at 10 µM; 1.2% of 310,000 active; AID 488922;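 active = ratio B-score over 3 SD below the library mean, with starting fluorescence within 5 SD of its mean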;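 note: negative B-score means less thallium flux so channel inhibition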
# KCNQ1 inh: human KCNQ1 channel inhibition. P51787. CHO-K1 KCNQ1, FluxOR thallium flux fluorescence; active compounds read high. B-score at 10 µM. 1.3% of 310,000 active. AID 2642;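 active = compounds whose thallium flux B-score, printed positive for inhibition, exceeds three library SD while starting fluorescence stays within three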;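 note: channel opened by potassium depolarization with thallium stimulus after 20 min compound exposure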
# KCNQ1 act: human KCNQ1 channel potentiation or activation; P51787; CHO-K1 KCNQ1, thallium flux FluxOR fluorescence; active compounds read high; B-score at 10 µM; 0.35% of 310,000 active; AID 2648;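 active = fluorescence ratio B-score, a plate-corrected score, at least three library SD, with initial intensity B-score within 5 SD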
#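 Test system: CHO-K1 cells stably expressing KCNQ1 / Medium: assay buffer / Also added: depolarizing K+/Tl+ stimulus, K2SO4 and Tl2SO4 each 12.5 mM in 5x stock / Incubation: 90 min dye loading and 20 min compound exposure, both at room temperature / Signal: thallium influx via FluxOR fluorescence, kinetic imaging / Evaluation: B score of baseline-normalized fluorescence ratio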
# hERG protect: hERG (human) protection from proarrhythmic block; Q12809; CHO-hERG, FluxOR thallium flux, dofetilide IC70 present; activation (rescue from dofetilide block), less the hit threshold, % at 10 µM; 0.51% of 310,000 active;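 active = activation above the mean of controls blocked by dofetilide plus 5 SD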;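 note: thallium influx through hERG after potassium depolarization seen as dye fluorescence rise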
# Kir21 block: inhibitors of mouse Kir2.1 inward-rectifier potassium channel; P35561; HEK293-Kir2.1, FluxOR thallium flux fluorescence; active compounds read low; B-score at 10 µM; 0.85% of 310,000 active; AID 1672;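 active = fluorescence ratio B-score at or below minus 3 SD of library scores, with starting-brightness B-score within 2 SD, cut at about -4.2 in these data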;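 note: channel flux triggered by added potassium and thallium sulfate stimulus; B-score of peak minus minimum fluorescence over baseline after thallium stimulus; more negative B-score means stronger Kir2.1 block with less thallium influx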
# KCNK3 block: human KCNK3 channel inhibition, primary screen; CHO-KCNK3 thallium flux, FluxOR fluorescence; active compounds read low; B-score at 10 µM; 0.84% of 340,000 active; AID 602410;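 active = B-score under library mean minus 4 SD, starting fluorescence ratio at most library mean plus 5 SD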;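 note: more negative B-score means stronger inhibition of thallium flux through KCNK3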
# Target sequence (O14649 whole entry, looked up): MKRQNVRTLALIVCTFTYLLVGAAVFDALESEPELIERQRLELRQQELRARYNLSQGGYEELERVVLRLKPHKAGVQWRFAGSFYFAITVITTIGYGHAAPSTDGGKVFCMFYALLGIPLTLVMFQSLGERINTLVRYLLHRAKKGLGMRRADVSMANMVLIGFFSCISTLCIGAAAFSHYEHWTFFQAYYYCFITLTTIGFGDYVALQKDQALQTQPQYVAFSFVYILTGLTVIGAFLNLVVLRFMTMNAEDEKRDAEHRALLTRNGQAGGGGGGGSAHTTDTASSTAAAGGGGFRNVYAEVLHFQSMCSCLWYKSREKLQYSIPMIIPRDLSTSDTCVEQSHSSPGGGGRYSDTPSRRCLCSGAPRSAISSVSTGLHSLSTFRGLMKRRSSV
# KCNQ1 block val: confirmation of human KCNQ1 potassium channel inhibitors; shares compounds with KCNQ1 inh; KCNQ1 cell line, FluxOR thallium flux fluorescence; inhibition, % at 10 µM; 93% of 1,600 active;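 active = primary screen active, with duplicate mean exceeding buffer control mean plus 3 SD of buffer wells, cut at about 28% in these data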;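 note: 0% = buffer control ratio and 100% = XE991 inhibitor control ratio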
# CHO KCNQ1 ctr: activity in parental CHO cells lacking KCNQ1; parental CHO-K1, FluxOR thallium flux fluorescence ratio; active compounds read low; zero means no signal rise above baseline; 21% of 1,600 active; shares compounds with KCNQ1 inh; fluorescence ratio (Tl flux) at 10 µM;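 active = mean of duplicate thallium-flux fluorescence ratios in parental host cells more than 5 SD below the buffer control mean, cut at about 0.38 in these data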;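 note: ratio is peak minus minimum fluorescence divided by baseline fluorescence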
# KCNQ1 ephys val: confirmation of human KCNQ1 potassium channel inhibitors by electrophysiology; shares compounds with KCNQ1 inh; KCNQ1-CHO cells, automated patch clamp current; calls only at 10 µM; 20% of 490 active;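 active = KCNQ1 current drop exceeding 3 SD of negative control wells, seen in both duplicate runs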;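 note: steady state current during a 2 s step from -80 to +40 mV; negative values mean current inhibition and positive values mean potentiation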
# KCNQ2 inh: rat KCNQ2 inhibition in KCNQ1 inhibitor specificity screen; shares compounds with KCNQ1 inh; inhibition, % at 10 µM; KCNQ2 cells, FluxOR thallium flux fluorescence; 71% of 1,600 active;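 active = mean percent inhibition of the KCNQ2 thallium signal more than 5 SD above the buffer-only control wells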;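 note: KCNQ2 expressed in CHO cells; 0% = buffer control wells and 100% = XE-991 inhibitor control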
# KCNQ1 KCNE1 spec: KCNQ1 inhibitor that also blocks human KCNQ1/KCNE1 channel | AID 652147 | 77% of 1,600 active | shares compounds with KCNQ1 inh | inhibition, % at 10 µM | KCNQ1/KCNE1 cells, FluxOR thallium flux fluorescence;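 active = mean percent inhibition of duplicate wells above the buffer-only control mean plus 3 SD of those controls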;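 note: 0% = buffer only wells and 100% = XE-991 inhibitor control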
# Starred values were filed as active, the others as inactive; i = inactive; . = no result shown; + = active, no number.
SMILES,KCNK9 block,KCNQ1 inh,KCNQ1 act,hERG protect,Kir21 block,KCNK3 block,KCNQ1 block val,CHO KCNQ1 ctr,KCNQ2 inh,KCNQ1 KCNE1 spec,others
CCOC(=O)Nc1ccc(C(=O)Oc2ccccc2)c(O)c1,i,i,i,-6,0.09,i,.,.,.,.,
COc1ccc(Nc2nc(NC(C)(C)C)nc(N3CCCC3)n2)c(OC)c1,i,8*,i,-15,-0.26,i,144*,0.32*,i,+,
O=C(Cc1ccccc1Cl)Nc1ccc(S(=O)(=O)Nc2nccs2)cc1,i,i,i,-12,-0.02,i,.,.,.,.,
COc1ccc(N/C=C2\CCc3ccccc3C2=O)cc1,i,6*,i,-20,-1.9,i,50*,0.69,112%*,114%*,
CCc1ccc(NC(=O)N2CCN(C(=O)C3CCCO3)CC2)cc1 (centres undefined),i,i,i,-6,0.01,i,.,.,.,.,
CC(NC(=O)Nc1ccc(Cl)c(Cl)c1)C(c1ccccc1)N1CCOCC1 (centres undefined),i,9*,i,-13,0.55,i,105*,0.41,81%*,79%*,KCNQ1 ephys val=+
O=C(CSc1nnc2c(n1)[nH]c1ccc(F)cc12)NCc1ccc(F)cc1,i,i,i,-1,0.52,i,.,.,.,.,
Cc1ccc(-c2csc(N3CCC(NS(=O)(=O)c4ccc5c(c4)OCCO5)CC3)n2)cc1,i,6*,i,-14,-1.3,i,106*,0.42,96%*,100%*,KCNQ1 ephys val=i
COc1cc(NC(=O)c2ccnnc2)cc(C(=O)Nc2cccc(C(F)(F)F)c2)c1,i,9*,i,-16,0.21,i,92*,0.47,111%*,117%*,
CCCCn1c(N)c(S(=O)(=O)c2ccc(C)cc2)c2nc3ccccc3nc21,i,14*,i,-8,0.03,i,88*,0.38*,71%*,93%*,
Oc1ccccc1-c1nnc(COc2ccc(Cl)cc2Cl)o1,i,i,i,-6,-0.95,i,.,.,.,.,
CC(C)c1nc(SCC(=O)N2c3ccccc3CC2C)c2ccccc2n1 (centres undefined),i,9*,i,-12,0.67,i,74*,0.38*,96%*,72%*,
O=C(c1ccccc1)c1ccc(C(=O)N2CCOCC2)cc1,i,i,i,-8,1.2,i,.,.,.,.,
COc1ccc(/C=C/C(O)=C2/C(=O)NC3(C)CC2c2ccccc2O3)c(OC)c1OC (centres undefined),i,i,i,-5,-1.5,i,.,.,.,.,
CNc1ccc2c3c(cccc13)C(=O)N(C)C2=O,i,32*,i,-49,-17,i,+,0.003*,i,i,
Cn1c(=O)c2[nH]c(-c3ccccc3Cl)c(O)c2n(C)c1=O,i,6*,i,-5,0.05,i,82*,0.41,i,98%*,
CC1(C)Cc2c(cnn2-c2ccc(F)cc2)C(NC(=O)C2CCC2)C1 (centres undefined),i,8*,i,-6,-0.53,i,103*,0.46,70%*,112%*,KCNQ1 ephys val=+
CCOC(=O)C1=C(Cc2ccc(F)cc2)C(=O)c2ccccc2C1=O,i,i,i,-14,-0.1,i,.,.,.,.,
CC(C)Oc1ccc(-c2nc(NCC3CCCO3)c3ccccc3n2)cc1 (centres undefined),i,8*,i,-14,0.54,i,98*,0.46,108%*,120%*,KCNQ1 ephys val=i
O=C(Nc1ccc(Oc2ccc3ccccc3c2)cc1)c1ccco1,i,14*,i,-23,0.83,i,150*,0.35*,i,186%*,
CCN1CCN(C(=O)CN2C(=O)c3ccccc3S2(=O)=O)CC1,i,i,i,-11,-0.11,i,.,.,.,.,
COc1ccc(Nc2nc(N3CCCCC3)nc3ccccc23)c(OC)c1,i,12*,i,-17,-7*,i,98*,0.43,90%*,94%*,KCNQ1 ephys val=i
Cc1ccc(Cl)cc1N1CCN(S(=O)(=O)c2ccc3c(c2)OCCO3)CC1,i,7*,i,0,0.1,i,113*,0.4,78%*,128%*,
O=C1COc2ccc(C(=O)NCc3ccc4c(c3)OCO4)cc2N1,i,7*,i,-11,1.3,i,104*,0.48,86%*,112%*,KCNQ1 ephys val=+
COc1ccccc1NC(=O)C(C)OC(=O)C1CCC(C(C)(C)C)CC1 (centres undefined),-7.1*,7*,i,-5,-2.6,i,122*,0.49,83%*,156%*,KCNQ1 ephys val=i
SMILES,KCNK9 block,KCNQ1 inh,KCNQ1 act,hERG protect,Kir21 block,KCNK3 block,KCNQ1 block val,CHO KCNQ1 ctr,KCNQ2 inh,KCNQ1 KCNE1 spec,others
O=c1[nH]cnc2scc(-c3ccc(Br)cc3)c12,i,i,i,3,1.2,i,.,.,.,.,
O=C(NCCOc1ccccc1Cl)c1cccc2c1C(=O)c1ccc(Cl)cc1S2(=O)=O,.,.,.,.,.,i,.,.,.,.,
Cc1cccc(NC(=S)NC(=O)Cc2ccccc2)c1C,i,i,i,-4,-0.23,i,.,.,.,.,
O=C(CNC(=O)[C@@H]1Cc2ccccc2CN1)Nc1ccc2c(c1)OCCO2,i,i,i,-3,1.4,i,.,.,.,.,
CCc1c(C(=O)N2CCCN(C)CC2)csc1C,i,i,i,-2,-1.1,i,.,.,.,.,
COC(=O)c1ccc(Cl)c(NC(=O)NC23CC4CC(CC(C4)C2)C3)c1,i,10*,i,-18,-1.9,i,131*,0.44,108%*,170%*,
COc1ccc(/C=N/N2C(=O)c3ccccc3C2=O)cc1,i,i,i,-1,0.24,i,.,.,.,.,
O=C(N/N=C/c1ccccc1F)NC12CC3CC(CC(C3)C1)C2,i,i,i,3,1.1,i,.,.,.,.,
Cc1nc(-c2ccc(S(=O)(=O)N3CCN(c4cccc(C)c4C)CC3)cc2)co1,i,6*,i,-8,0.07,i,74*,0.5,104%*,112%*,
